Experiment: Toxicity liver stage against HepG2, at 10uM
Assay type: cell-based
Set-up: test concentration 10 uM, cell line HepG2-A16-CD81EGFP
Conditions: human, HepG2-A16-CD81EGFP cells; read-out: INHIBITION
How it was run: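 Uninfected HepG2-A16-CD81EGFP cells, 3 × 10^3 per well, 1536-well, plated on prespotted compound at 10 μM final, parasite-free screening media added to match infected plates; puromycin 10 μM positive, DMSO 0.5% negative; run in parallel with 48 h PbLuc assay at 37 °C, 5% CO2; viability by CellTiter-Glo luminescence, normalized to controls.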

COc1ccc(-c2nnc([C@H]3CCN(CC4CC4)C3)o2)cc1
cytotoxicity at 10 µM: -4.6%

CC1=C[C@@H](CC#N)[C@H](C(C)C)C[C@H]1CC(=O)N1CCN(C)CC1
cytotoxicity at 10 µM: -4.42%

Cc1nn(CCC#N)c(C)c1[C@@H]1C=C[C@@H](NCc2cccc(Cl)c2)C1
cytotoxicity at 10 µM: -1.45%

CN1C[C@H](O)C[C@H]1c1nc(-c2ccc3c(c2)OCO3)no1
cytotoxicity at 10 µM: 6.88%

CC(C)c1noc(-c2cccc(OCC(N)=O)c2)n1
cytotoxicity at 10 µM: -7.39%

Cc1ccc(NC(=O)NCC2(O)CCCC2)cc1C
cytotoxicity at 10 µM: -6.8%

Cc1ccccc1CNC(=O)N1CC[C@@H]2CN(C)S(=O)(=O)[C@@H]2CC1
cytotoxicity at 10 µM: -0.39%

CNC(=O)N1CCc2cc(C(=O)NCC3CC3)c(NC(C)C)nc2CC1
cytotoxicity at 10 µM: 2.02%

O=c1c2cnc(N3CCOCC3)nc2ccn1-c1ccccc1
cytotoxicity at 10 µM: -3.12%

CCOc1ccc(C(=O)Nc2ccn(CC)n2)cc1
cytotoxicity at 10 µM: 3.16%

Cn1cc(NC(=O)c2cc3c(s2)CCCC3)cn1
cytotoxicity at 10 µM: -2.17%

CNC(=O)c1cnn2c(C3CCCN3)ccnc12 (stereo unspecified)
cytotoxicity at 10 µM: 8.88%

Cc1cnc(C(=O)NCC2Cc3ccccc3O2)cn1 (stereo unspecified)
cytotoxicity at 10 µM: -0.71%

N#Cc1cccnc1NCCc1cc(F)cc2c1OCOC2
cytotoxicity at 10 µM: 19.5%

CC(C)c1nnc(CN2CC(n3cccn3)C2)o1
cytotoxicity at 10 µM: -149%

CS(=O)(=O)c1ccc(NC(=O)NCCC2=CCCCC2)cc1
cytotoxicity at 10 µM: -0.529%

NC(=O)CCn1ccc(NCc2cc(F)ccc2Br)n1
cytotoxicity at 10 µM: -1.91%

CN(CC(=O)NC(C)(C)C)C(=O)c1cccn1CCc1ccccc1
cytotoxicity at 10 µM: 6.1%

Cc1ccc(-c2csc(-c3cccc(C(=O)O)c3)n2)cc1
cytotoxicity at 10 µM: 3.21%

COc1ccccc1OCCNC(=O)NCC(C)C
cytotoxicity at 10 µM: 7.54%

CC1CCN(C(=O)c2occc2COc2cccc(C#N)c2)CC1
cytotoxicity at 10 µM: 0.106%

Cc1nc(COc2ccc(OCC(N)=O)cc2)oc1C
cytotoxicity at 10 µM: 4.68%

O=C(Cn1cc(Cl)cn1)Nc1ccc2c(c1)OCCCO2
cytotoxicity at 10 µM: 4.98%

Cc1c(C(=O)NC2=NCCS2)cnn1-c1ccc(Br)cc1
cytotoxicity at 10 µM: -0.647%

O=C(CNC(=O)c1ccoc1)NCCOc1ccc2c(c1)CCC2
cytotoxicity at 10 µM: -7.98%

Cc1c(Cl)cccc1NC(=O)CCNc1ccc(C#N)cn1
cytotoxicity at 10 µM: -0.106%

COC(=O)N1CCC(Nc2cccc(F)c2C(C)=O)C1 (stereo unspecified)
cytotoxicity at 10 µM: 11.2%

Cc1ccc(C(=O)NCCNC(=O)c2cncnc2C(C)C)cc1F
cytotoxicity at 10 µM: 9.52%

COc1ccc(OC)c(C(O)CN2CCN(C3CCCC3)CC2)c1 (stereo unspecified)
cytotoxicity at 10 µM: 6.81%

COC(=O)C1CN(CC(=O)Nc2cccc(OC)c2)c2ccccc21 (stereo unspecified)
cytotoxicity at 10 µM: 11.1%

O=C(Nc1cnc(C2CC2)nc1)N1CCCC1
cytotoxicity at 10 µM: -14.9%

Cc1nn(C)c(N2CCOCC2)c1CNCC1CCCN1C (stereo unspecified)
cytotoxicity at 10 µM: -1.96%

CS(=O)(=O)NCCC(=O)NC1(c2ccc(F)cc2)CCCC1
cytotoxicity at 10 µM: -1.1%

Cc1nc(C)c(C)c(N2CCC3(CCOC3)C2)n1 (stereo unspecified)
cytotoxicity at 10 µM: -1.31%

Cn1c(Nc2ccc(F)cc2)c(C#N)c(=O)n(C)c1=O
cytotoxicity at 10 µM: 1.77%

CC(NC(=O)N(C)Cc1cnn(C)c1)c1nncn1C (stereo unspecified)
cytotoxicity at 10 µM: -3.03%

CCN(CC(=O)NC(C)C)C(=O)C(C)(C)c1ccc2c(c1)OCCO2
cytotoxicity at 10 µM: -2.79%

Cn1cccc(NC(=O)COc2ccc(Cl)cc2)c1=O
cytotoxicity at 10 µM: 4.69%

COc1ccccc1-c1cc(NC(=O)CCS(=O)(=O)C2CCCC2)[nH]n1
cytotoxicity at 10 µM: -123%

COc1c(C)cnc(CNC(=O)CCc2nc3ccccc3[nH]2)c1C
cytotoxicity at 10 µM: -5.27%

CCc1cnc(CN2CCOC(c3nc(C)n[nH]3)C2)o1 (stereo unspecified)
cytotoxicity at 10 µM: -4.83%

COc1ccccc1OCCC(=O)NCc1ncc(C)c(OC)c1C
cytotoxicity at 10 µM: -3.63%

CC(C(=O)NC(C)(C)C)N1CCC(C(=O)Nc2cnccn2)CC1 (stereo unspecified)
cytotoxicity at 10 µM: -1.36%

Cc1cccnc1NC(=O)C1CCN(C(C)C(=O)NC(C)(C)C)CC1 (stereo unspecified)
cytotoxicity at 10 µM: 3.15%

O=C(c1cccc(-c2ccc(F)cc2)c1)N1CCCC(O)(CO)CC1 (stereo unspecified)
cytotoxicity at 10 µM: -4.77%

COc1ccc(C(=O)N2CCN(C(=O)Cn3nccc3C)CC2)cc1
cytotoxicity at 10 µM: 6.88%

CCN(CCCN1CCOCC1)C(=O)c1cnn(CC)c1
cytotoxicity at 10 µM: 46.6%

COc1ccccc1OCc1cc(C(=O)N2CCS(=O)(=O)CC2)n[nH]1
cytotoxicity at 10 µM: -2.93%

O=C1NCCCCC1NC(=O)C1(Oc2ccc(Cl)cc2)CCNCC1 (stereo unspecified)
cytotoxicity at 10 µM: -6.21%

O[C@H]1[C@H](n2cc(-c3ccccn3)nn2)c2ccccc2C12CCNCC2
cytotoxicity at 10 µM: -11.5%

CN(Cc1ccoc1)c1ccc(-c2nccn2C)nn1
cytotoxicity at 10 µM: -5.12%

CCc1ccc2nc(C)cc(C(=O)NC3CCNC3=O)c2c1 (stereo unspecified)
cytotoxicity at 10 µM: -4.65%

Cc1ncsc1CN1CC(C)(C2CC2)CC1=O (stereo unspecified)
cytotoxicity at 10 µM: 0.832%

COCCNC(=O)[C@H]1C[C@@](CC(C)C)(C(=O)O)N(C)[C@H]1c1cccnc1
cytotoxicity at 10 µM: -6.16%

CCc1nc(N2CCCC(O)(CO)CC2)ncc1C (stereo unspecified)
cytotoxicity at 10 µM: 10.8%

Cc1cc(C(=O)NC(C)C(=O)Nc2cc(F)ccc2C)nc(C)n1 (stereo unspecified)
cytotoxicity at 10 µM: -3.71%

Cc1ccc(SCCN(C)C(=O)c2cn(CCN)nn2)cc1
cytotoxicity at 10 µM: -4.7%

COc1ccc(F)cc1C(=O)N1CC(c2ccncc2)C1
cytotoxicity at 10 µM: -4.93%

CCc1ccc(-c2cn3c(C(=O)NCC(C)C(=O)NC)csc3n2)cc1 (stereo unspecified)
cytotoxicity at 10 µM: 9.21%

Cc1nnc(NC(=O)N2CCCN(C3CCCC3)CC2)s1
cytotoxicity at 10 µM: -3.16%

Cc1nn(C)cc1-c1ccnc(N(C)Cc2noc(C(C)C)n2)n1
cytotoxicity at 10 µM: 1.41%

CCSC(C)c1nc(-c2ccc(C)nn2)no1 (stereo unspecified)
cytotoxicity at 10 µM: -6.24%

COc1cccc(-c2c[nH]c(C)n2)c1F
cytotoxicity at 10 µM: -3.29%

O=C(Cn1nc2ccccc2n1)N1CCCC(O)(CN2CCCC2)C1 (stereo unspecified)
cytotoxicity at 10 µM: -10.4%

Cc1cccc(C2CCCN(C(=O)CN3CCC(C(N)=O)CC3)C2)c1 (stereo unspecified)
cytotoxicity at 10 µM: -5.17%

CC(C)=CCCC(C)CN1CCC(n2cc(CO)nn2)CC1 (stereo unspecified)
cytotoxicity at 10 µM: -6.37%

CCC(=O)c1ccc(OCC(=O)NC(C)c2nnc(C)[nH]2)cc1 (stereo unspecified)
cytotoxicity at 10 µM: 5.37%

O=C(CSc1ccccc1)N1CCc2c(ncnc2N2CCOCC2)C1
cytotoxicity at 10 µM: -7.15%

O=C(c1ncccc1O)N1CCc2c(ncnc2N2CCOCC2)C1
cytotoxicity at 10 µM: -3.99%

CC(C)(O)CCc1cccc(C(=O)N2CCC3(CCOCC3)CC2)c1
cytotoxicity at 10 µM: 1.14%

COc1ccccc1OCc1cc(C(=O)N2[C@H](C)CC[C@@H]2C)n[nH]1
cytotoxicity at 10 µM: -2.01%

COC[C@@H]1CCCN1C(=O)c1cc(-c2cccc(OC)c2)n[nH]1
cytotoxicity at 10 µM: 6.6%

CCNC(=O)[C@@H]1C[C@H](N)CN1c1cc(C(F)(F)F)nc(N2CCCC2)n1
cytotoxicity at 10 µM: -3.97%

CC(C)(C)n1ccc(C(=O)N2CCCC(c3ccc(C(=O)O)cc3)C2)c1 (stereo unspecified)
cytotoxicity at 10 µM: 1.31%

COc1ccccc1OCc1cc(C(=O)N2CCC(C(C)O)CC2)n[nH]1 (stereo unspecified)
cytotoxicity at 10 µM: 0.127%

Cc1ncsc1CCNC(=O)Cn1nc(C)n(Cc2ccccc2)c1=O
cytotoxicity at 10 µM: 7.48%

O=C(Nc1ccc(F)cc1)C1CNCCN1C(=O)CCO (stereo unspecified)
cytotoxicity at 10 µM: 1.93%

CC(C)c1cc(NC(=O)c2cccnc2)[nH]n1
cytotoxicity at 10 µM: -4.24%

COC1CCN(C(=O)Nc2cc(C(F)(F)F)c[nH]c2=O)CC1
cytotoxicity at 10 µM: 4.1%

Cc1cccc(-c2noc(CN3CCOC(Cn4cccn4)C3)n2)c1 (stereo unspecified)
cytotoxicity at 10 µM: -3.07%

O=C(NCc1ccccn1)C1=NN(c2ccccc2)C(=O)CN1
cytotoxicity at 10 µM: -0.855%

O=C(CCN1CCOC(Cn2cccn2)C1)NC1CCCCC1 (stereo unspecified)
cytotoxicity at 10 µM: -6.28%

Cc1cc(C)n(CC2CCCN2C(=O)c2nccc3ccccc23)n1 (stereo unspecified)
cytotoxicity at 10 µM: -7.49%

CCN(C)c1ncnc2c1CCN(C(=O)c1ccoc1C)CC2
cytotoxicity at 10 µM: -0.675%

COc1c(CNC2(c3noc(C)n3)CCC2)c(C(C)C)nn1C
cytotoxicity at 10 µM: 2.08%

Cc1nn(C)cc1C(=O)N1C[C@@H]2CC[C@H]1CN(S(=O)(=O)N(C)C)C2
cytotoxicity at 10 µM: 19.8%

Cc1ccc(SCCN(C)C(=O)c2cn(C3CCC(N)CC3)nn2)cc1 (stereo unspecified)
cytotoxicity at 10 µM: -8.59%

COCCN1C[C@@H]2CC[C@H]1CN(Cc1ccc3ccccc3n1)C2
cytotoxicity at 10 µM: -11.3%

CC(C)NC(=O)CN(C)CC(=O)Nc1ccnn1C(C)C1CC1 (stereo unspecified)
cytotoxicity at 10 µM: -6%

CNc1ccnc(N2C[C@H]3CC[C@@H](C2)N(CCOC)C3=O)n1
cytotoxicity at 10 µM: 7.64%

Cc1ccc2nc(CNCCCOc3ccccc3)cc(O)c2c1 [UCSF924]
cytotoxicity at 10 µM: 5.5%

Reference: ChEMBL document CHEMBL4513216, “Probing the Open Global Health Chemical Diversity Library for Multistage-Active Starting Points for Next-Generation Antimalarials” (ACS Infect Dis, 2020)
